Experimental data: the array DNA melting data of Ke et al. (doi:10.1101/2024.01.08.574731)

Experiments:
[1] = folding enthalpy; higher = less favourable; fluorescence melt of hairpins on a sequencing array, two-state fit; conditions: sodium 0.088 M
In short: (§1)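 Melting temperature and folding enthalpy were derived from bootstrapped two-state fits. The fitted temperatures were raised by 9.35 °C to agree with UV melts, and four replicates were combined by inverse variance. The underlying data were Cy3 fluorescence images of library hairpins, with annealed Cy3 and quencher oligos, on a sequenced MiSeq flow cell in 50 mM Na-HEPES pH 8.0, 25 mM NaCl, taken in 2.5 °C steps up to 60 °C, normalised to pre-quench Cy3 and to control constructs.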

[2] = melting temperature; fluorescence melt of hairpins on a sequencing array, two-state fit, raised by 9.35 °C to match UV melts; conditions: sodium 0.088 M
In short: as §1

Row | Sequence | folding enthalpy [1] [kcal/mol] | Tm [2] [°C]
1 | GATCAGCTTCTGATC ((((((...)))))) | -31.5 | 49.1
2 | GCCACGCGAAAGCTTCGC ((.(.((....)).).)) | -7.03 | 33.6
3 | GGCCCCGAAAGGGTAGCC ((((((....)))..))) | -23.7 | 60.1
4 | GGTCAGACGAAAGTCACC (((..(((....)))))) | -14.6 | 30.5
5 | GCAATGCGAAAGCTTAGC ((.(.((....)).).)) | -15.9 | 36.4
6 | GCGTGACGACGC ((((....)))) | -27.2 | 56.8
7 | GATTTTGGAAACAAAGTC ((.((((....)))).)) | -27.5 | 35.3
8 | GGGATGCGAAAGCAACCC (((.(((....))).))) | -24.4 | 63.6
9 | GCCACCGAAAGGTGTGGC ((((((....)))..))) | -17.5 | 58.2
10 | GAACGCGAAAGCGATTC ((((((....))).))) | -14.1 | 45.7
11 | GAGGACGAAAGTCACCTC ((((((....)))..))) | -12.9 | 36.2
12 | GTAGTAGGAAACTACTGC (.(((((....))))).) | -27.5 | 45.7
13 | GTAGACGAAAGTCGTAC ((((((....))).))) | -23.6 | 49.9
14 | GAAGCCGGAAACGACTTC ((((.((....)).)))) | -34.4 | 46
15 | GCTATGCCGAAAGGCAGC (((..(((....)))))) | -12.1 | 40.2
16 | GTGGCTCGAAAGAGACAC (((.(((....))).))) | -40.1 | 68.9
17 | GTCCGCGAAAGCGGTGAC ((((((....)))..))) | -8.67 | 41
18 | GTATCACGAAAGTGGTAC (((.(((....))).))) | -27.9 | 52.8
19 | GATCACCGGGTGATC ((((((...)))))) | -30.8 | 55
20 | GACTCACGAAAGTGGGTC (((.(((....))).))) | -41.1 | 57.6
21 | GGGCAACGAAAGTTACCC (((.(((....))).))) | -38.9 | 52.2
22 | GGCGGTCGAAAGACAGCC (((.(((....))).))) | -35 | 67.7
23 | GGTGTTGGAAACAACGTC (..((((....))))..) | -26.5 | 47.2

Row | Sequence | folding enthalpy [1] [kcal/mol] | Tm [2] [°C]
24 | TACCCGAAAGGGTA (((((....))))) | -14.4 | 66.1
25 | GTAGGCGAAAGCCGATAC ((((((....)))..))) | -10.1 | 41.5
26 | GTCTGCCGAAAGGCCGAC (((.(((....))).))) | -25.6 | 54.1
27 | GCGGTGCGAAAGCGCAGC ((.(.((....)).).)) | -23.4 | 64.1
28 | GCGGGTCTCCGC ((((....)))) | -22.9 | 67.7
29 | GTGCGCGAAAGCGGACAC ((((((....)))..))) | -11.1 | 63.7
30 | GAGTCTGGAAACAGGCTC (((.(((....))).))) | -44 | 52.2
31 | GATCGACATCTCGATC ((((((....)))))) | -36 | 50.3
32 | GGGATCCCGAAAGGGCCC (((..(((....)))))) | -16.4 | 45
33 | GCCAGTACGAAAGTAGGC (((..(((....)))))) | -23.8 | 43.4
34 | GTTGTGGGAAACCATAGC (.(.(((....))).).) | -12.7 | 27.6
35 | GCGCCTCGAAAGAGACGC (((.(((....))).))) | -25.5 | 59.4
36 | GTACTGACGAAAGTCTAC (((..(((....)))))) | -6.65 | 21.8
37 | GCTGTCGAAAGACGCAGC ((((((....)))..))) | -14.1 | 46.6
38 | GCTCCTGGAAACAAGAGC ((((.((....)).)))) | -27.9 | 34.8
39 | GGGTCGGGAAACCGGCTC (.(.(((....))).).) | -21.1 | 47.9
40 | GGTCTTGGAAACGAGACC (((((.(....).))))) | -37.6 | 51.9
41 | GGCTAGGCGAAAGCCGCC (((..(((....)))))) | -15 | 60.8
42 | GGCAAGTCGAAAGACGCC (((..(((....)))))) | -18.2 | 53.1
43 | GTGGTGGGAAACTACCGC (.(((.(....).))).) | -28.4 | 42.7
44 | GAACCGGGAAACCGATTC (((.(((....))).))) | -26.4 | 39.2
45 | GAGTGGGGAAACCCACCC (.(((((....))))).) | -12.2 | 42.7
46 | GATAAGGCGAAAGCCATC (((..(((....)))))) | -9.19 | 29.6

Row | Sequence | folding enthalpy [1] [kcal/mol] | Tm [2] [°C]
47 | GCGAAGTTTCGC ((((....)))) | -18.2 | 50.7
48 | GCAGTGCGAAAGCGCGGC ((.(.((....)).).)) | -31 | 66.7
49 | GCCCATGGAAACGTGGGC (((((.(....).))))) | -38.2 | 59
50 | GTGCCAGGAAACTGGCGC (.(((((....))))).) | -22.8 | 62
51 | GCACATCGAAAGATTTGC (((.(((....))).))) | -36.1 | 45.2
52 | GTGTTGGGAAACCAGTAC ((..(((....)))..)) | -11 | 25
53 | GATTATGGAAACATAGTC ((.((((....)))).)) | -16.8 | 31.7
54 | GATCCCGCTCGGGATC ((((((....)))))) | -34 | 65.8
55 | GTTGGGGGAAACTCCAGC (.(((.(....).))).) | -23.5 | 35.8
56 | GTCGGCGAAAGCCCGAC ((((((....))).))) | -21.9 | 64.7
57 | GTCTATGGAAACGTAGAC (((((.(....).))))) | -31.8 | 43.7
58 | GCCCCGACGAAAGTCGGC (((..(((....)))))) | -4.92 | 41.1
59 | GGGCGTCGAAAGACCCCC (((.(((....))).))) | -16.6 | 59
60 | GTCCGCCGAAAGGCAGAC (((.(((....))).))) | -21.7 | 54.2
61 | GAGGAGCGAAAGCTTCTC (((.(((....))).))) | -33.2 | 57.2
62 | GCATCAGGAAACTGGTGC (((.(((....))).))) | -40.9 | 53.4
63 | GTACCCGCGAAAGCGTAC (((..(((....)))))) | -8.05 | 25.7
64 | GCCAGGGAAACCTGGC ((((((....)))))) | -37.4 | 69.2
65 | GATCTAAGAGTAGATC ((((((....)))))) | -14.9 | 37.1
66 | TCAGTGAAAACTGA (((((....))))) | -16.9 | 42.6
67 | GCTTTTCGAAAGAAGAGC (((.(((....))).))) | -30.7 | 47.4
68 | GCCATGCGAAAGCACTGC ((..(((....)))..)) | -10.4 | 31.8
69 | CGGGTTCGGAAACGACCG (((..(((....)))))) | -19.9 | 39.4
